Test results from ChEMBL document CHEMBL6134769, “Discovery of N-substituted-2-oxoindolin benzoylhydrazines as c-MET/SMO modulators in EGFRi-resistant non-small cell lung cancer” (RSC Med Chem, 2025).
Calls of active or inactive are those of the source. No cut-off for these calls is given here.

Tests used:
Homo sapiens = species on record: Homo sapiens; experiment: Inhibition of human full-length N-terminal His-tagged ABL (2 to 1130 (end)residues) expressed in baculovirus expression system at 20 uM measured after 1 hr in presence of peptide substrate and ATP by off-chip mobility shift assay relative to control
Summary of the method: (§1)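 Off-chip mobility shift assay. Product and substrate peptides were separated; activity was taken as P/(P+S). Complete reaction was set as 0% inhibition and enzyme-free background as 100%. Run in triplicate, mean ± SD.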

[1] = target: Ephrin type-A receptor 2 (Homo sapiens) (UniProt P29317); experiment: Inhibition of EPHA2 (unknown origin) at 20 uM measured after 1 hr in presence of peptide substrate and ATP by off-chip mobility shift assay relative to control; summary of the method: as §1
Chain of Ephrin type-A receptor 2 (Homo sapiens) (P29317 whole entry, the tested form may be a part): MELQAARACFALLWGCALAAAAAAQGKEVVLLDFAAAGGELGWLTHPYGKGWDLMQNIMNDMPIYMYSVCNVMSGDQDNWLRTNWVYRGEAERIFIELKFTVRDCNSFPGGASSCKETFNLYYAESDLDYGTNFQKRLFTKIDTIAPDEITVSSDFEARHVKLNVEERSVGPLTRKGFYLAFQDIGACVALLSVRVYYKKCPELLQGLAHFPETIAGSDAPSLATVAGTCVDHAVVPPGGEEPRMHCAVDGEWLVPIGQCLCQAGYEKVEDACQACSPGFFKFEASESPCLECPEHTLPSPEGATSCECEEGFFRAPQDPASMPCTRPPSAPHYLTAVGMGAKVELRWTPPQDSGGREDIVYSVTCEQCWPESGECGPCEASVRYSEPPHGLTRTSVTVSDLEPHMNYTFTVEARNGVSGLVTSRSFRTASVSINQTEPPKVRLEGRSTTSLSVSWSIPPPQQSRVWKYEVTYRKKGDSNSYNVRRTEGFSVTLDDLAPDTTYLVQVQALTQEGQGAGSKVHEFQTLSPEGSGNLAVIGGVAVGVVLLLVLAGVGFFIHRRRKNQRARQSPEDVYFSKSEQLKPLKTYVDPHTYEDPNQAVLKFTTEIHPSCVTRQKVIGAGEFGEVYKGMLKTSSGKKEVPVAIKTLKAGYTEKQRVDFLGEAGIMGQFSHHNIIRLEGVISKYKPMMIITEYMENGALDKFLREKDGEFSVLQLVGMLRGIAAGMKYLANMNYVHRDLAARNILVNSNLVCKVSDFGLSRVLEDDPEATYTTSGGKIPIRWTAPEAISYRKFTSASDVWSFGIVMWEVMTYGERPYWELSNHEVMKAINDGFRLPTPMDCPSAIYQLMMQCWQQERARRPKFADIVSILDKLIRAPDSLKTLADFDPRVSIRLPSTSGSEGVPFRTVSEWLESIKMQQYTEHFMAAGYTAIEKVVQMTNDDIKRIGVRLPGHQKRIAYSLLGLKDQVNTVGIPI

[2] = target: Fibroblast growth factor receptor 1 (Homo sapiens) (UniProt P11362); experiment: Inhibition of human N-terminal GST-fused FGFR1 cytoplasmic domain (398 to 822 (end)residues) expressed in baculovirus expression system at 20 uM measured after 1 hr in presence of peptide substrate and ATP by off-chip mobility shift assay relative to control; summary of the method: as §1
Chain of Fibroblast growth factor receptor 1 (Homo sapiens) (P11362 22-822 limits assumed): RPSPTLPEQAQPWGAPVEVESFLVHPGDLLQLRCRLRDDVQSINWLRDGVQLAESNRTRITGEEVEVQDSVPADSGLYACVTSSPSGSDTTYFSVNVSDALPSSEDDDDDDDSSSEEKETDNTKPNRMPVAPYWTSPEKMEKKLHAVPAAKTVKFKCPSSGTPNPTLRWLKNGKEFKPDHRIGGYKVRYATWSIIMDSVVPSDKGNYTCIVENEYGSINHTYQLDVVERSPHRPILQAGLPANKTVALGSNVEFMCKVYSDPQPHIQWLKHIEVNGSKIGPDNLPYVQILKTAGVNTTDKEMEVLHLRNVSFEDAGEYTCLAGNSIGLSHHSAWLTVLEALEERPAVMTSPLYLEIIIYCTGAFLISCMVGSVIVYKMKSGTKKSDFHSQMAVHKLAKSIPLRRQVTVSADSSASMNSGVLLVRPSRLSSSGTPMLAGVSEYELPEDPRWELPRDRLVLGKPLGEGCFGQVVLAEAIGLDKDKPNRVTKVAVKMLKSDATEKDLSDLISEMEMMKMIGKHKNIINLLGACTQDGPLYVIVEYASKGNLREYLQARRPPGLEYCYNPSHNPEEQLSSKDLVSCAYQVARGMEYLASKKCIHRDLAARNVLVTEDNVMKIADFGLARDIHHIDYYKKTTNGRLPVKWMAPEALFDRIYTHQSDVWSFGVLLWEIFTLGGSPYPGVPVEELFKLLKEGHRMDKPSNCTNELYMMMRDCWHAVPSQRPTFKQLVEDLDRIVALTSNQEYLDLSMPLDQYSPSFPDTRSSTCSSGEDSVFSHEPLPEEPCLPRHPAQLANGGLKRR

[3] = target: T1, Ephrin type-B receptor 4 (Homo sapiens) (UniProt P54760); experiment: Inhibition of human N-terminal GST-fused EPHB4 cytoplasmic domain (577 to 987 (end)residues) expressed in baculovirus expression system at 20 uM measured after 1 hr in presence of peptide substrate and ATP by off-chip mobility shift assay relative to control; summary of the method: as §1
T1 sequence (whole entry): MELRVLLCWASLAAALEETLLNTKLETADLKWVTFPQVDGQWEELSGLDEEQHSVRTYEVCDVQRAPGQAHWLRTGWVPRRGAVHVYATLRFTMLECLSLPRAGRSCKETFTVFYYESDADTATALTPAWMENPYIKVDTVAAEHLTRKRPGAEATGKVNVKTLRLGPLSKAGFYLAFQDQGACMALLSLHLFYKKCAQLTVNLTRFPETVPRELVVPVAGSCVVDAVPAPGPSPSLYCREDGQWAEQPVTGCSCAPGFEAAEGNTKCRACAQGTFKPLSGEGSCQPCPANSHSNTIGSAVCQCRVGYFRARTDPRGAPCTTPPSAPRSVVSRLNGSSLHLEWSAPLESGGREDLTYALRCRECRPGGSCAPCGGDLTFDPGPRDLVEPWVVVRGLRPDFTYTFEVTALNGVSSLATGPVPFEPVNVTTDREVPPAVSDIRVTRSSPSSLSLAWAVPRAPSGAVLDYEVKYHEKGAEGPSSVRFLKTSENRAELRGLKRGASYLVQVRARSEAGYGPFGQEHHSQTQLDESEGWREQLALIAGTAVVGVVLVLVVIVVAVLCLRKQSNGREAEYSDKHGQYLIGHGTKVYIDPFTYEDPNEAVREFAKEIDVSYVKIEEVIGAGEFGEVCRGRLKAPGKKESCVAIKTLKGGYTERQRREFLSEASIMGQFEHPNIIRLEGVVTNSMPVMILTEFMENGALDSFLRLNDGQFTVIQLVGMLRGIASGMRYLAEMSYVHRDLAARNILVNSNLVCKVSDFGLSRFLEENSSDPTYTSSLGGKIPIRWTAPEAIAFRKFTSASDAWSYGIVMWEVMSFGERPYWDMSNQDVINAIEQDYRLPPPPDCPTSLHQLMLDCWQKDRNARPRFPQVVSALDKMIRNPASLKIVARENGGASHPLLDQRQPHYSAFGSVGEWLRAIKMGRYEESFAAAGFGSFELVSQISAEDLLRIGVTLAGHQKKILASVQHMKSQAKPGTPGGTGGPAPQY

[4] = target: Insulin-like growth factor 1 receptor (Homo sapiens) (UniProt P08069); experiment: Inhibition of human N-terminal GST-fused IGF1R cytoplasmic domain (959 to 1367 (end)residues) expressed in baculovirus expression system at 20 uM measured after 1 hr in presence of peptide substrate and ATP by off-chip mobility shift assay relative to control; summary of the method: as §1
Chain of Insulin-like growth factor 1 receptor (Homo sapiens) (P08069 31-736 limits assumed): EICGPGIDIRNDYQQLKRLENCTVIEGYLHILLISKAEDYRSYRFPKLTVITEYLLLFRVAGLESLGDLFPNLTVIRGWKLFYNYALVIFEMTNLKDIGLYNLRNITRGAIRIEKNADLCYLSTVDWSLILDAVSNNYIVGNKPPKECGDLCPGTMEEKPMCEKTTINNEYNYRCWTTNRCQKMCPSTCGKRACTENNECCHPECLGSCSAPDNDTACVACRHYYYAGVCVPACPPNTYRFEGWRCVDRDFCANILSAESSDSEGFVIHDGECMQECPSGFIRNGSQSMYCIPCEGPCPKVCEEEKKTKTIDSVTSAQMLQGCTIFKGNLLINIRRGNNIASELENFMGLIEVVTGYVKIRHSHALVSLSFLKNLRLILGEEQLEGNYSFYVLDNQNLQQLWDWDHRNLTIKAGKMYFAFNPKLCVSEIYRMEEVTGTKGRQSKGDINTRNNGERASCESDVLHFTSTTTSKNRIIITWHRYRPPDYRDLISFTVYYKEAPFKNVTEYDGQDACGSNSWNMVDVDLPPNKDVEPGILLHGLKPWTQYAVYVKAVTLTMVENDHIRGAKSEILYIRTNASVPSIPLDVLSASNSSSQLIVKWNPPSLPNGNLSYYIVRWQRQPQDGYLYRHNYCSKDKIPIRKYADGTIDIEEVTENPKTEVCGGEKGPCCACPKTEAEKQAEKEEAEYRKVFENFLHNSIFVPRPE
Chain of Insulin-like growth factor 1 receptor (Homo sapiens) (P08069 741-1367 limits assumed): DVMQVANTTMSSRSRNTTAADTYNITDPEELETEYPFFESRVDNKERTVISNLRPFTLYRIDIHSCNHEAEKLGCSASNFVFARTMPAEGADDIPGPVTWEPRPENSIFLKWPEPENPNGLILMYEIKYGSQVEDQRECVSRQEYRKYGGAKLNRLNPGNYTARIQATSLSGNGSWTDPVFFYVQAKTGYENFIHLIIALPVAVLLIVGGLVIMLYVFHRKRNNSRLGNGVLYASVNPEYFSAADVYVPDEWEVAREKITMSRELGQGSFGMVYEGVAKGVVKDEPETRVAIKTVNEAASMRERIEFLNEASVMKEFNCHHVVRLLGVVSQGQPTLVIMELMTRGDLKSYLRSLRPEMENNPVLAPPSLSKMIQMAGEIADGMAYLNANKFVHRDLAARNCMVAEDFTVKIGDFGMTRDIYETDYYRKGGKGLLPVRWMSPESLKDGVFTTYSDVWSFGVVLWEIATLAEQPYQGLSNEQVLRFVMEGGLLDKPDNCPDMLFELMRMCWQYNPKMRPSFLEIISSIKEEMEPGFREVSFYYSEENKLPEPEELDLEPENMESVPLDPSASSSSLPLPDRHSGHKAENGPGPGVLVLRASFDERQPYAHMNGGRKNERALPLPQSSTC

[5] = target: T2, Tyrosine-protein kinase ITK/TSK (Homo sapiens) (UniProt Q08881); experiment: Inhibition of human full-length N-terminal GST-fused ITK (2 to 620 (end)residues) expressed in baculovirus expression system at 20 uM measured after 1 hr in presence of peptide substrate and ATP by off-chip mobility shift assay relative to control; summary of the method: as §1
T2 sequence (whole entry): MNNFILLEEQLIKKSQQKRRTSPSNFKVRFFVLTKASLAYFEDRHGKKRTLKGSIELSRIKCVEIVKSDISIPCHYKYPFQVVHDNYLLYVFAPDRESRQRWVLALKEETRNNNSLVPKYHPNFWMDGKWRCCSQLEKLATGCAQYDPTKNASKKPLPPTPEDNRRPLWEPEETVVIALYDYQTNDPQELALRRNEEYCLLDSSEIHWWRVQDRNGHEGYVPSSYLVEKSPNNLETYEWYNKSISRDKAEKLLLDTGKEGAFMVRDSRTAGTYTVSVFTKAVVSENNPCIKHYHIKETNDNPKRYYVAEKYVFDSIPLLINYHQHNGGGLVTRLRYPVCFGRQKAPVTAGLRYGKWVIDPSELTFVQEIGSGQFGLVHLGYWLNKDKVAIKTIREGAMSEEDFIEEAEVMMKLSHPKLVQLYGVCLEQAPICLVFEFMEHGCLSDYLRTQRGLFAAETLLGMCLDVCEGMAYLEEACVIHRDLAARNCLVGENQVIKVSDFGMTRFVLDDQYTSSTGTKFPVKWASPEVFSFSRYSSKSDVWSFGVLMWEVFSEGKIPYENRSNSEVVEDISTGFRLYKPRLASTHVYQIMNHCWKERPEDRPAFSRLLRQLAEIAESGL

[6] = target: Tyrosine-protein kinase SYK (Homo sapiens) (UniProt P43405); experiment: Inhibition of human full-length N-terminal GST-fused SYK (1 to 635 (end)residues) expressed in baculovirus expression system at 20 uM measured after 1 hr in presence of peptide substrate and ATP by off-chip mobility shift assay relative to control; summary of the method: as §1
[7] = target: Angiopoietin-1 receptor (Homo sapiens) (UniProt Q02763); experiment: Inhibition of human N-terminal GST-fused TIE2 cytoplasmic domain (771 to 1124 (end)residues) expressed in baculovirus expression system at 20 uM measured after 1 hr in presence of peptide substrate and ATP by off-chip mobility shift assay relative to control; summary of the method: as §1
Chain of Angiopoietin-1 receptor (Homo sapiens) (Q02763 whole entry, the tested form may be a part): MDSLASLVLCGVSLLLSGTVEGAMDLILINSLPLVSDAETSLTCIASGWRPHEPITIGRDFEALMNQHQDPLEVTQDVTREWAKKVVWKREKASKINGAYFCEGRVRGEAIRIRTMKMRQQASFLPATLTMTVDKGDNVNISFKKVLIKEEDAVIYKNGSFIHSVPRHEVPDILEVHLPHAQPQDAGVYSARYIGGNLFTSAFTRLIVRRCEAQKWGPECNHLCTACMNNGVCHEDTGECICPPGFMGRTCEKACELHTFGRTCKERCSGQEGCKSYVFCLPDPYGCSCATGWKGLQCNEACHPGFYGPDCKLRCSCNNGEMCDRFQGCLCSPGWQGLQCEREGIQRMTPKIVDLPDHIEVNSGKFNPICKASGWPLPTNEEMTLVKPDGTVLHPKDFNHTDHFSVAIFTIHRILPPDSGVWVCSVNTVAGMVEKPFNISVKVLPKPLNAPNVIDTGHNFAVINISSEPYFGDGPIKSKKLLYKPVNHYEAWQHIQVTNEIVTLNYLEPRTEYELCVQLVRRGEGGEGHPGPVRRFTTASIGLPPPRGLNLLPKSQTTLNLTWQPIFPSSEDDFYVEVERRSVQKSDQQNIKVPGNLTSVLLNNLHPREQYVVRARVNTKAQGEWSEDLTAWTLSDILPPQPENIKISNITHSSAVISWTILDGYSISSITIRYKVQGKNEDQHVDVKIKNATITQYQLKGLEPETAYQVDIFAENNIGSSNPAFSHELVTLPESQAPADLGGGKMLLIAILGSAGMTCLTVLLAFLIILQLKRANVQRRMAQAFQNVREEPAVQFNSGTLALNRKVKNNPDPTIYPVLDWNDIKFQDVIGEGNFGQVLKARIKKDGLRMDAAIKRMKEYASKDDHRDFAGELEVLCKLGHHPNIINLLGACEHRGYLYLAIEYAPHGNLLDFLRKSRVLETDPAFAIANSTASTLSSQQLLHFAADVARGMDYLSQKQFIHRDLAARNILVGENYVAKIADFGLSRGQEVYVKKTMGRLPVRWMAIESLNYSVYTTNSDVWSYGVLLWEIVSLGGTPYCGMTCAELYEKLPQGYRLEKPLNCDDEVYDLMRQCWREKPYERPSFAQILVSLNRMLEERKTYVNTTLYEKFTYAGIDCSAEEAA

[8] = Antiproliferative activity against human HCC827 Gefitinib-resistant (GR) cells assessed as reduction in cell viability measured after 72 hrs by MTS assay
[9] = Antiproliferative activity against human PC9-OR cells assessed as reduction in cell viability measured after 72 hrs by MTS assay
Protein smoothened = Protein smoothened (Homo sapiens, UniProt Q99835); experiment: Inhibition of SMO in human PC9-OR cells assessed as reduction in GLI1 expression at antiproliferative IC50 measured after 72 hrs by Western blot analysis; type: functional, cell-based
Chain of Protein smoothened (Q99835 whole entry): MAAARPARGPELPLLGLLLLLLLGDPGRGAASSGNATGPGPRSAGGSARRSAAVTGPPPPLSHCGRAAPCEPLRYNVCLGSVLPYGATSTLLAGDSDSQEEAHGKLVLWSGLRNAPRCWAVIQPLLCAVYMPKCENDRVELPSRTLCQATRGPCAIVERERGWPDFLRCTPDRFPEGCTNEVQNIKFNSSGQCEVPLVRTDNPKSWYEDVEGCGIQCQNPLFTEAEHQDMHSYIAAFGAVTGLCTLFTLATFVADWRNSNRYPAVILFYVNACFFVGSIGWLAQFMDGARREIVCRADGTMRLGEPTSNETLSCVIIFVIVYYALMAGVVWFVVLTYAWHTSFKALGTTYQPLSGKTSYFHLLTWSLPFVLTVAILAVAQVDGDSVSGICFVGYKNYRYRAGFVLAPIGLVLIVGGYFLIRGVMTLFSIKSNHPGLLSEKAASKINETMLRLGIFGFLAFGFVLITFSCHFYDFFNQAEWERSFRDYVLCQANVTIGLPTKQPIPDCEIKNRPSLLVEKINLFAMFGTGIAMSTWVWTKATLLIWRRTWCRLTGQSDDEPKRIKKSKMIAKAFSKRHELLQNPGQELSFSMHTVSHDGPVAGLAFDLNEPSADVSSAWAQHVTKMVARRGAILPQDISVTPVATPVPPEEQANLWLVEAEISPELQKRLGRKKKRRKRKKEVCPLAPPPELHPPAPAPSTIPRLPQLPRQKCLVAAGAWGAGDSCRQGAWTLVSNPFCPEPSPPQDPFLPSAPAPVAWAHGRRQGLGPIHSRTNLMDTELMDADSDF

SMILES | inhibition (Homo sapiens) | inhibition [1] | inhibition [2] | inhibition [3] | inhibition [4] | inhibition [5] | inhibition [6] | inhibition [7] | IC50 [8] | IC50 [9] | inhibition (Protein smoothened)
Cc1ccc(NC(=O)CN2C(=O)/C(=N\NC(=O)c3cc(Br)ccc3O)c3ccccc32)cc1 | 74.9% | 95% | 91.7% | 93.3% | 80.2% | 70.3% | 91.9% | 93.1% | 10.7 µM | 9.51 µM | Active
Cc1ccc(NC(=O)CN2C(=O)/C(=N\NC(=O)c3cc(Br)ccc3O)c3ccc(Cl)cc32)cc1 |  | 62.5% | 71.8% | 63% | 55.3% | 58.9% | 49.4% | 76.7% | 5.16 µM | 2.27 µM | Active
O=C(CN1C(=O)/C(=N\NC(=O)c2cc(Br)ccc2O)c2c(Br)cccc21)Nc1ccc([N+](=O)[O-])cc1 | 67.9% | 71.5% | 81.6% | 70.8% | 66% | 56.7% | 89.7% | 89.5% | 3.52 µM | 4.05 µM | Active
Cc1ccc(NC(=O)CN2C(=O)/C(=N\NC(=O)c3cc(Br)ccc3O)c3ccc(Br)cc32)cc1 | 63.5% | 69.2% | 71.4% | 62.5% | 54% | 52.8% | 54.1% | 76.7% | 4.34 µM | 2.08 µM | Active
